Source: PubChem (several laboratories)
OXTR ag: activates the human oxytocin receptor | P30559 | CHO-OTR cells, Fluo-8 calcium fluorescence; normalized: DMSO 0%, oxytocin 100% | activation, % at 3 µM | hit rate 0.32% among 320,000 | AID 2435;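 active = activation above the mean of all tested compounds plus 3 SD, cutoff set per screening run, cut at about 20% in these data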;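 note: peak over basal fluorescence ratio from a 100 s FLIPR kinetic read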
TRPML3 ag: agonists of human TRPML3 channel; Q8TDD5; HEK293 TRPML3-YFP, Fluo-8 calcium fluorescence; 100% = the carbachol control signal; activation, % at 3 µM; hit rate 0.29% among 220,000;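 active = activation above its plate's cutoff, the mean activation of the plate's test wells plus 3 SD, cut at about 12% in these data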;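 note: 0% = DMSO only wells and 100% = carbachol wells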
Target sequence (Q8TDD5 whole entry, looked up): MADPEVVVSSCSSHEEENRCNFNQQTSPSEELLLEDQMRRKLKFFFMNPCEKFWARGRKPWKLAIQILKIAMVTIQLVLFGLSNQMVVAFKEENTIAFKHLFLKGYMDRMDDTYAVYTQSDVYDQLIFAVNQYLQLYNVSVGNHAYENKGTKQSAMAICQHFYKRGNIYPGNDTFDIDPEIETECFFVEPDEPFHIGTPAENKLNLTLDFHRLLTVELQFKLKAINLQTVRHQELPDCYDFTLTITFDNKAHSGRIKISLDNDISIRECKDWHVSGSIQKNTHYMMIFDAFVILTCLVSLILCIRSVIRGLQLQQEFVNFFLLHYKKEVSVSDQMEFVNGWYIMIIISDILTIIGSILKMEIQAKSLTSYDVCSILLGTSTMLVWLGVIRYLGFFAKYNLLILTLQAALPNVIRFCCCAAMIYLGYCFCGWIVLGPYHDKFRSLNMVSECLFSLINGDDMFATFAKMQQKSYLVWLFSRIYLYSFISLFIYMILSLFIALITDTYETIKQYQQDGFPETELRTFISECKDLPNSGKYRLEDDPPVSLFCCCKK
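Test system: TRPML3-YFP stable HEK293 cells. Doses: single point at 3 µM. Incubation: dye loading 1 h 37 °C then 30 min ambient, 125 s read. Signal: Fluo-8 calcium dye fluorescence, ex 470-495, em 515-575 nm. Measure: percent activation from peak-to-basal fluorescence ratio, scaled between DMSO and carbachol.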
CRFBP-R2 agonist: CRF-BP/CRF-R2 complex agonism; HEK293 CRF-R2/CRF-BP, calcium dye fluorescence (FLIPR); percent of saturating CRF peptide response; activation, % at 13.2 µM; hit rate 0.46% among 350,000; AID 588473;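 active = activation of at least 50%, plus an integration ratio under a set limit after plate pattern correction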;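 note: plate controls were neutral control wells without compound for no effect and CRF at EC100 for full effect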
OXTR potentiator: potentiators of human oxytocin receptor; P30559; CHO-OTR cells, Fluo-8 calcium fluorescence, potentiator mode; 0% = oxytocin EC15, 100% = EC100; activation, % at 3 µM; hit rate 0.061% among 320,000; AID 2445;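 active = activation above that plate's cutoff, the mean activation of tested compounds plus 3 SD, cut at about 6.6% in these data, passing the limit was not always enough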;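 note: 100% uses oxytocin at 75 nM as the full agonist control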
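Assay system: CHO cell line stably expressing human OTR | Also added: Oxytocin at about EC15, sub-maximal agonist stimulus | Times: Compound 6 min at room temperature before oxytocin, 100 s read | Measured by: Fluo-8 intracellular calcium fluorescence, ex 470-495, em 515-575 nm | Controls: EC15 oxytocin alone as 0%, 75 nM oxytocin as 100%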
TRPN1 ag: activates the zebrafish TRPN1 channel. hit rate 0.18% among 220,000. AID 1424. HEK293 zebrafish TRPN1-YFP, Fluo-8 calcium fluorescence; 100% = response to 87 µM carbachol. activation, % at 3 µM;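 active = activation above its plate's cutoff, the mean activation of test wells on that plate plus 3 SD, cut at about 19% in these data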;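 note: 0% = DMSO alone and 100% = 87 µM carbachol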
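System: zebrafish TRPN1-YFP in HEK293 cells / Dosing: 3 µM single point / Timing: dye loading 1 h at 37 °C, then 30 min room temperature / Signal: Fluo-8 calcium fluorescence, excitation 470-495 nm, emission 515-575 nm / Read-out basis: percent activation from peak over basal fluorescence ratio, control-normalized / Control set: high carbachol 87 µM, low DMSO alone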
V1R ag counter: V1a receptor agonism, counter-screen for OXTR agonists | P37288 | CHO-V1R cells, Fluo-8 calcium fluorescence, agonist mode; 0% DMSO, 100% 3 nM vasopressin | activation, % at 3 µM | hit rate 0.25% among 320,000;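 active = activation above the mean activation of all tested compounds plus 3 SD, per screening run, cut at about 20% in these data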;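 note: signal is peak over basal fluorescence ratio across a 100 second FLIPR read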
Active calls of the source: *; · = no result given. The list is not random: actives were taken first. Their share in the collection is about 0.85%.

SMILES	OXTR ag	TRPML3 ag	CRFBP-R2 agonist	OXTR potentiator	TRPN1 ag	V1R ag counter
COc1ccc(/C=C(/NC(=O)c2ccccc2)C(=O)N2CCCCC2)cc1OC	7	·	2	-6	·	2
CCNC(=S)N(Cc1ccco1)Cc1cc2cc(OCC)ccc2[nH]c1=O	0	-1	-4	-10	-2	0
Nc1ccc2c(c1)CC(=O)c1ccccc1S2	2	1	-1	-3	0	1
COc1ccccc1-c1cc2nc(-c3ccccc3)cc(N3CCN(C(=O)c4ccco4)CC3)n2n1	·	·	0	·	·	·
O=C1c2cccc3c(N4CCCCC4)ccc(c23)C(=O)N1c1ccc(Cl)cn1	·	6	·	·	6	·
COC(=O)c1c(NC(=O)CN2CCC3(O)CCCCC3C2c2ccccc2OC)sc(C)c1C (configuration not stated)	-2	0	53*	-1	-1	1
CC[n+]1ccc(/C=C/c2c[nH]c3ccccc23)cc1	2	·	61*	-7	·	4
CN(C)c1ccc(/C=C2\SC(=O)N(CC(O)Cn3c4ccccc4c4ccccc43)C2=O)cc1 (configuration not stated)	5	0	96*	-10	1	6
O=C1NC(=Nc2ccccc2Cl)S/C1=C\c1cc([N+](=O)[O-])ccc1O	15	·	61*	-4	·	15
Cc1ccccc1S(=O)(=O)Cc1ccc(C(=O)NC2CC2)o1	1	·	-2	-5	·	2
CCOc1cc(/C=C/c2cccc[n+]2C)ccc1O	1	·	59*	1	·	0
O=C(O)C1=CC2C=C(Cl)C=CC2OC1=O (configuration not stated)	·	·	-4	·	·	·
O=C(CNC(=O)c1ccco1)NCC(c1ccco1)N1CCCCC1 (configuration not stated)	1	·	0	-1	·	-1
COc1cc(/C=C/C(O)=C/C(=O)/C=C/c2ccc(O)cc2)ccc1O	22*	·	113*	-11	·	21*
N#Cc1c(Cl)nsc1NC(=O)c1ccccc1	16	21*	47	-15	30*	12
CCOC(=O)c1c(-c2ccccc2)csc1NC(=O)/C(C#N)=C/c1ccc(O)c(OC)c1	2	1	198*	3	1	1
CCN1CCCC1CNC(=O)C(=O)Nc1ccccc1 (configuration not stated)	2	0	-1	-3	0	1
O=C(CCc1ccccc1)NNC(=S)NC(=O)c1ccccc1	3	1	80*	-6	-1	1
N#Cc1cc(C(=O)c2ccccc2O)cn(-c2ccc(Cl)cc2)c1=O	1	0	53*	-5	0	0
CN(C)c1ccc(/C=C2\SC(=S)N(Nc3ncc(C(F)(F)F)cc3Cl)C2=O)cc1	72*	8	159*	-5	14	92*
COc1ccc(NC(=O)c2cc3ccccc3oc2=O)c(OC)c1	-1	·	-1	-14	·	0
COc1ccc(Cl)cc1C(=O)NNC(=S)NC(=O)c1cc(-c2ccc(Cl)cc2)nc2ccccc12	8	1	25	-17	-3	3
CCOc1cc(/C=C/c2cccc[n+]2C)ccc1OCC(=O)Nc1ccc(C)cc1	0	·	1	-7	·	0
c1ccc2c(c1)CCCN2Cc1nnnn1CC1CCCO1 (configuration not stated)	1	1	7	-3	3	1
CN(C)c1ccc(C=C2SC(=S)N(Cc3ccco3)C2=O)cc1	·	·	169*	·	·	·
SMILES	OXTR ag	TRPML3 ag	CRFBP-R2 agonist	OXTR potentiator	TRPN1 ag	V1R ag counter
O=C1CCN2C=Nc3cccc4ccc1c2c34	38*	8	598	-14	7	29*
Cc1c(N=C2N=C(NC(=O)NC(C)(C)C)c3ccccc32)c(=O)n(-c2ccccc2)n1C	0	0	-2	-1	0	2
O=C(Cc1ccccc1)Nn1c(O)c(/C=C2\C=Nc3ccccc32)sc1=S	15	5	67*	-10	10	12
Cc1cc(C2C(C#N)=C(N)SC(N)=C2C#N)c(C)s1	13	2	104*	-10	2	9
Cc1ccc(S(=O)(=O)/N=C2/NC(=O)/C(=C/c3cc([N+](=O)[O-])ccc3O)S2)cc1	26*	·	67*	-13	·	34*
CCOc1ccc(N(CC(=O)O)S(=O)(=O)c2ccc(F)cc2)cc1	0	1	4	-9	70*	0
COC(CNC(=O)c1cn(C)c2ccc(S(=O)(=O)N3CCOCC3)cc2c1=O)OC	0	·	-1	-6	·	0
Cc1c(N=C2N=C(NC(=O)c3cccs3)c3ccccc32)c(=O)n(-c2ccccc2)n1C	2	1	89*	-22	0	0
O=C(O)c1ccccc1-c1ccc(/C=c2\sc3nc4cc(Br)cnc4n3c2=O)o1	1	1	157*	2	-1	1
C=CCn1c(SCC(=O)N2CCCC2=O)nc2sc(CC)cc2c1=O	38*	·	-2	-12	·	40*
CC(C)CC1=NN2C(=N)/C(=C\c3coc4ccccc4c3=O)C(=O)N=C2S1	·	4	306*	·	7	·
COc1ccc(CN2CCCCC2C)cc1C (configuration not stated)	0	2	162*	-17	0	1
COc1ccc(-c2nnc(-c3cc4ccccc4oc3=O)o2)cc1	0	1	-1	-5	0	0
c1ccc(NCCC2OCC3(CO2)COC(CCNc2ccccc2)OC3)cc1 (configuration not stated)	·	·	4	·	·	·
COc1ccc(S(=O)(=O)/N=C2/C=CC(=O)C(C)=C2C)cc1	-1	0	-1	-8	0	-1
Cc1ccc(C(=O)Cn2c(C(=O)OCCO)cc3ccccc32)cc1	·	·	0	·	·	·
CC1CCN(c2ccc3c(c2)S(=O)(=O)c2cccc(C(=O)NCc4cccc(F)c4)c2C3=O)CC1	50*	·	92*	-10	·	38*
CCOc1ccc(S(=O)(=O)N(C)C2CCCCC2)cc1	-1	·	0	-14	·	-1
CC(C)OC(=O)c1c(NS(=O)(=O)c2ccccc2)sc2c1CCCC2	11	0	76*	-12	-1	7
COc1ccc(N=Cc2c(O)c3ccccc3n2C(C)=O)cc1	2	1	99*	-5	3	1
CSCCC(NC(=O)c1ccco1)C(=O)OCc1cc([N+](=O)[O-])cc2c1OCOC2 (configuration not stated)	0	2	56*	-6	0	3
CC1CN(S(=O)(=O)c2cccc(C(=O)Nc3ccccc3N3CCCC3)c2)CC(C)O1 (configuration not stated)	-2	·	-2	11	·	-2
COC(=O)C(C(=O)OC)C(CC(=O)c1ccc(Br)cc1)c1ccccc1 (configuration not stated)	·	·	2	·	·	·
